In brackets after ≈: the same amount, converted by molar mass. Several values for one entry are separate records, joined by “and”; a condition that tells them apart may be missing. Equal values may be shown once. Square brackets hold non-standard residues; d marks the D form. Peptide text beside a SMILES is read from it. 1Nal = N[C@@H](Cc1cccc2ccccc12)C(=O)O; hPhe = N[C@@H](CCc1ccccc1)C(=O)O

In data set [1] the test system is Escherichia coli. As to the kind of experiment: Antibacterial activity against Escherichia coli HB101 after 24 hrs by microdilution serial twofold assay. It is filed as functional. The note with it: HB101, 24 h. An outline of the steps:
(§1)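 Bacteria grown in static culture at 37 °C in Mueller Hinton broth and diluted to 5 × 10⁵ CFU/mL. Peptides were tested by twofold serial microdilution starting from 100 μg/mL, with peptide-free control wells. The MIC was the lowest concentration with no rise in turbidity after overnight incubation at 37 °C. Values are means of at least two independent experiments run in duplicate.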
In general terms: Dilution methods test growth across graded concentrations, often in twofold steps.

Data set [2] in a line: Toxicity assessed as hemolytic activity in human red blood cells after 30 mins. It is filed as cell-based, Erythrocyte. The note with it: read-out: HD50. Put shortly: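 Serially diluted peptides were incubated with 10⁸ washed human RBC (100 µL) for 30 min at 37 °C with agitation. After centrifugation at 900g for 10 min, haemoglobin in the supernatant was read at 550 nm. Distilled water gave maximal lysis. HC₅₀ is the mean from at least two independent experiments run in triplicate.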

Data set [3] concerns Leishmania major. As to the kind of experiment: Antileishmanial activity against Leishmania major MHOM/IL/67/JERICHO-2 assessed as protozoal viability after 24 hrs by dye exclusion method. It counts as functional. Put shortly:
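Promastigotes grown at 25 °C in supplemented medium 199 containing 20% heat-inactivated FCS, then resuspended at 5 × 10⁵ viable/mL with serially diluted peptides. After 24 h at 25 °C with agitation, viable cells were counted by haemocytometer using trypan blue exclusion. LC₅₀ is the 50% survival reduction versus an untreated culture, fitted by nonlinear regression. Run in triplicate.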

The test system of data set [4] is Staphylococcus aureus. As to the kind of experiment: Antibacterial activity against Staphylococcus aureus Cowan 1 NCTC 8530 after 3 hrs by microdilution serial twofold assay. It is filed as functional. To be noted: Cowan 1, 3 h, read-out: LD50 (the source's name). Put shortly: (§2)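 Mueller Hinton Broth static cultures grown at 37 °C and diluted to 5 × 10⁵ CFU/mL. Peptides were tested by twofold serial microdilution starting from 100 μg/mL in a final volume of 200 μL, with peptide-free controls. After 3 h incubation, cultures were serially 10-fold diluted in PBS and plated on Mueller Hinton Agar. Counts were taken after 24 h at 37 °C. Value is the dose giving 50% bacterial lethality.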

For data set [5], the system named is Escherichia coli. As to the kind of experiment: Antibacterial activity against Escherichia coli HB101 after 3 hrs by microdilution serial twofold assay. It is filed as functional. The note with it: HB101, 3 h, read-out: LD50 (the source's name). Put shortly:
as §2

The subject of data set [6] is Leishmania major. As to the kind of experiment: Antileishmanial activity against Leishmania major MHOM/IL/67/JERICHO-2 after 24 hrs by dye exclusion method. It is filed as functional. Put shortly: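 Promastigotes were grown at 25 °C in medium 199 with 20% heat-inactivated FCS, penicillin/streptomycin, L-glutamine, HEPES, adenine, hemin and biotin. They were resuspended at 5 × 10⁵ viable cells/mL and exposed to serial peptide dilutions at 25 °C with agitation. Viability was counted by trypan blue exclusion in a haemocytometer.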

Data set [7] has as its system Staphylococcus aureus. As to the kind of experiment: Antibacterial activity against Staphylococcus aureus Cowan 1 NCTC 8530 after 24 hrs by microdilution serial twofold assay. It counts as functional. To be noted: Cowan 1, 24 h. Put shortly:
as §1

The subject of data set [8] is Staphylococcus aureus. As to the kind of experiment: Antibacterial activity against multi drug-resistant Staphylococcus aureus after 24 hrs by microdilution serial twofold assay. It is filed as functional. Put shortly: (§3)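 Mueller Hinton Broth cultures grown statically at 37 °C and diluted to 5 × 10⁵ CFU/mL. Twofold serial microdilution from 100 μg/mL peptide, final volume 200 μL, with peptide-free controls. MIC is the lowest concentration with no turbidity increase after overnight incubation at 37 °C. Means come from at least two independent experiments run in duplicate.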

The next data set has as its system Burkholderia cepacia. The data set can be described thus: Antibacterial activity against Burkholderia cepacia 6/06 after 24 hrs by microdilution serial twofold assay. It counts as functional. An outline of the steps: as §1
For data set [9], the system named is Staphylococcus aureus. The data set can be described thus: Antibacterial activity against Staphylococcus aureus ATCC 6538P after 24 hrs by microdilution serial twofold assay. It is filed as functional.
Data set [10] deals with Stenotrophomonas maltophilia. The data set can be described thus: Antibacterial activity against Stenotrophomonas maltophilia FC after 24 hrs by microdilution serial twofold assay. It counts as functional. An outline of the steps: as §1
Data set [11] deals with Pseudomonas aeruginosa. The data set can be described thus: Antibacterial activity against Pseudomonas aeruginosa ATCC 15442 after 24 hrs by microdilution serial twofold assay. It is filed as functional. The note with it: ATCC 15442, 24 h.
For another data set, the system named is Bacillus subtilis. The data set can be described thus: Antibacterial activity against Bacillus subtilis ATCC 9466 after 24 hrs by microdilution serial twofold assay. To be noted: ATCC 9466, 24 h. It counts as functional.
For data set [12], the system named is Pseudomonas aeruginosa. The data set can be described thus: Antibacterial activity against multi drug-resistant Pseudomonas aeruginosa after 24 hrs by microdilution serial twofold assay. It counts as functional. An outline of the steps:
as §3

The next data set relates to Candida albicans. The data set can be described thus: Antifungal activity against wild type Candida albicans by broth microdilution method. It is filed as functional. Put shortly: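 Wild-strain yeast was tested in triplicate by broth microdilution following NCCLS recommendations. The MIC was the lowest peptide concentration with no increase in turbidity after overnight incubation at 37 °C.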

Regarding H-ALWKTMLKKLGTMA-NH2, the MIC was 48.8 µM in the data set on Escherichia coli [1]; 100 µg/mL and 48.8 µM with Leishmania major [6]; more than 48.8 µM against Staphylococcus aureus [7]. Further, the HC50 at 0.5 h in data set [2] was more than 100 µM. In addition, the LC50 is 50 µg/mL and 24.4 µM with Leishmania major [3]; 28.3 µM in the data set with Staphylococcus aureus [4]; 20.5 µM in the data set with Escherichia coli [5].
Turning to `CSCC[C@H](NC(=O)[C@@H](NC(=O)CNC(=O)[C@H](CC(C)C)NC(=O)[C@H](CCCCN)NC(=O)[C@H](CCCCN)NC(=O)[C@H](CC(C)C)NC(=O)[C@H](CCSC)NC(=O)[C@@H](NC(=O)[C@H](CCCCN)NC(=O)[C@H](Cc1cccc2ccccc12)NC(=O)[C@H](CC(C)C)NC(=O)[C@H](C)N)[C@@H](C)O)[C@@H](C)O)C(=O)N[C@@H](C)C(=O)N[C@@H](CC(C)C)C(N)=O` (H-AL[1Nal]KTMLKKLGTMAL-NH2), the MIC against Escherichia coli [1] was found to be 2.8 µM (≈ 4.8 µg/mL); against Staphylococcus aureus [8], 22.5 µM (≈ 38.6 µg/mL); against Burkholderia cepacia, 25 µM (≈ 42.9 µg/mL); in the data set with Staphylococcus aureus [9] it was 2.8 µM (≈ 4.8 µg/mL); in [10] it was 22.5 µM (≈ 38.6 µg/mL); with Pseudomonas aeruginosa [11], 5.6 µM (≈ 9.61 µg/mL). The MIC against Bacillus subtilis stood at 11.2 µM (≈ 19.2 µg/mL); against Pseudomonas aeruginosa [12], 11.2 µM (≈ 19.2 µg/mL); with Candida albicans it was 11.2 µM (≈ 19.2 µg/mL); in the data set on Staphylococcus aureus [7], 11.5 µM (≈ 19.7 µg/mL). Further, the HC50 at 0.5 h in data set [2] came to 75 µM. For the same compound, the figures for the LC50 in the data set on Staphylococcus aureus [4] and in the data set on Escherichia coli [5] were 2.4 µM and 0.9 µM, respectively.
Take H-ALWKTMLKKLGTMALHAGKAALGAAADTI-NH2: the MIC is 2.7 µM in the data set with Escherichia coli [1]; 25 µg/mL and 6.1 µM against Leishmania major [6]; 2.7 µM against Staphylococcus aureus [7]. For the same compound, the HC50 at 0.5 h in data set [2] is more than 100 µM. Besides, the LC50 is 9.6 µg/mL and 2.3 µM with Leishmania major [3]; less than 1.5 µM with Staphylococcus aureus [4]; 2.2 µM in the data set on Escherichia coli [5].
For the compound `CSCC[C@H](NC(=O)[C@@H](NC(=O)CNC(=O)[C@H](CC(C)C)NC(=O)[C@H](CCCCN)NC(=O)[C@H](CCCCN)NC(=O)[C@H](CC(C)C)NC(=O)[C@H](CCSC)NC(=O)[C@@H](NC(=O)[C@H](CCCCN)NC(=O)[C@H](CCc1ccccc1)NC(=O)[C@H](CC(C)C)NC(=O)[C@H](C)N)[C@@H](C)O)[C@@H](C)O)C(=O)N[C@@H](C)C(=O)N[C@@H](CC(C)C)C(N)=O` (H-AL[hPhe]KTMLKKLGTMAL-NH2), the MIC in the data set with Escherichia coli [1] was 11.7 µM (≈ 19.6 µg/mL); against Staphylococcus aureus [8] it was more than 46 µM; against Burkholderia cepacia it was 23 µM (≈ 38.6 µg/mL); with Staphylococcus aureus [9] it was 5.8 µM (≈ 9.74 µg/mL); in data set [10] it was 23 µM (≈ 38.6 µg/mL); against Pseudomonas aeruginosa [11] it was more than 46 µM. Besides, the minimal inhibitory concentration (MIC) in the data set on Bacillus subtilis stood at 23 µM (≈ 38.6 µg/mL); against Pseudomonas aeruginosa [12], 46 µM (≈ 77.2 µg/mL); in the data set on Candida albicans it was 5.8 µM (≈ 9.74 µg/mL); with Staphylococcus aureus [7] it was 46.8 µM (≈ 78.6 µg/mL). The HC50 at 0.5 h in data set [2] was more than 100 µM. Besides, the LC50 is 9.3 µM with Staphylococcus aureus [4] and 3 µM with Escherichia coli [5].
For H-ALLKTMLKKLGTMAL-NH2, the MIC is 23.9 µM with Escherichia coli [1]; more than 48 µM against Staphylococcus aureus [8]; more than 48 µM with Burkholderia cepacia; 24 µM against Staphylococcus aureus [9]; more than 48 µM in data set [10]; more than 48 µM against Pseudomonas aeruginosa [11]. For the same compound, the MIC was 24 µM in the data set on Bacillus subtilis, more than 48 µM against Pseudomonas aeruginosa [12], 12 µM in the data set with Candida albicans and more than 47.9 µM in the data set on Staphylococcus aureus [7]. In addition, the HC50 at 0.5 h in [2] was more than 100 µM. Moreover, the LC50 in the data set on Staphylococcus aureus [4] was 12 µM; in the data set with Escherichia coli [5] it was 6 µM.
On to H-ALWKTMLKKLGTMALHAGK-NH2, for which the MIC is 3.6 µM in the data set with Escherichia coli [1]; 50 µg/mL and 17.9 µM against Leishmania major [6]; 35.9 µM against Staphylococcus aureus [7]. Besides, in data set [2], the HC50 at 0.5 h is more than 100 µM. Also, the LC50 is 22 µg/mL and 7.9 µM with Leishmania major [3]; 10.7 µM in the data set with Staphylococcus aureus [4]; less than 1.8 µM in the data set on Escherichia coli [5].

For orientation: MIC means the lowest concentration found to suppress growth. Low readings indicate a more susceptible organism, high ones a less susceptible organism.

The record behind these values is ChEMBL document CHEMBL1156720, “Synthesis and antimicrobial activity of dermaseptin S1 analogues” (Bioorg Med Chem, 2008).
